Compounds with a hit are over-represented: about 1.3% of the library has one in this group of screens.
CSN deneddyl inh – blocks human CSN-mediated cullin deneddylation; Q92905; Purified CSN, SCF-Nedd8-OG deneddylation, fluorescence polarization; inhibition, % at 12.5 µM; hit rate 0.38% among 360,000; AID 651999;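 active = pattern-corrected inhibition above about 35%, with an unprinted fluorescence ratio check between 0.5 and 1.5, limit read from the data, passing the limit was not always enough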;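 also: 0% = enzyme with substrate and 100% = substrate without enzyme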
Target sequence (Q92905 whole entry, looked up, one chain of several): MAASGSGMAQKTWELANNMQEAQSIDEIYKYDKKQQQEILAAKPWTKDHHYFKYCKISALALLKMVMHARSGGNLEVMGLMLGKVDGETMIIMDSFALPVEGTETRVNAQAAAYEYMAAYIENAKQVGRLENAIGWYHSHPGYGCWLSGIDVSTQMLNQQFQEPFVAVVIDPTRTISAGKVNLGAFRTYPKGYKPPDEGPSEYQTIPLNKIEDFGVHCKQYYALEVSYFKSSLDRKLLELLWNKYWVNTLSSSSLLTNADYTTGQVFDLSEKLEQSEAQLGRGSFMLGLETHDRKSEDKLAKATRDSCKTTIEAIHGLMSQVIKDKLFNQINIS
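Assay system: purified human Csn5 enzyme expressed in HEK293T cells; Input: 0.24 nM Csn5 enzyme, final concentration; Reagent: 10 nM SCFSkp2-Nedd8OG; Compound dosing: 12.5 µM single point; Times: reaction 90 min, room temperature; Technique: fluorescence polarization readout.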
Rpn11 inh – inhibitors of human proteasome Rpn11; O00487; inhibition, % at 20 µM; human 26S proteasome, Ub4-pepOG fluorescence polarization; 20S core pre-blocked with epoxomicin; hit rate 0.59% among 360,000;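 active = inhibition at 20 µM, scaled to each plate's controls, above about 33%, limit read from the data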
aDG glyco act – increases alpha dystroglycan glycosylation; Pro5-aDG cells, alpha-DG glycosylation AlphaScreen (IIH6); 0% Pro5, 100% B10-LARGE cell signal; activation, % at 10 µM; hit rate 0.22% among 360,000;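 active = activation of at least 8% versus controls, or a plate z-score of at least 8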;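 also: Pro5 are CHO cells carrying HIG-tagged alpha-DG that lacks glycosylation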
HNF4A DNA FP – change in binding of human HNF4 alpha to DNA; P41235; HNF4a-FITC DNA binding, fluorescence polarization, 1 h; activity change, % at 10 µM; hit rate 0.3% among 360,000; in the data active = activity change above about 30%, passing the limit was not always enough
TPT1 inhibitor – blocks Candida albicans tRNA 2'-phosphotransferase; recombinant caTPT1, FP RNA substrate dephosphorylation; inhibition, % at 5 µM; hit rate 0.81% among 300,000; AID 1962;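 active = inhibition above the mean of all tested compounds plus 3 SD, set per screening campaign, cut at about 24% in these data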;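 also: plate controls were DMSO alone for no effect and ferristatin control at 100 nM for full effect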
Xi reactivation – X-chromosome reactivation activator; activation, % at 7.58 µM; hit rate 0.055% among 360,000; XiGFP mouse fibroblasts, % GFP-positive cells imaging, 3 d; cells co-treated with 5-aza-dC sensitizer; scaled so ellipticine positive control = 100%; AID 743238;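 active = mean normalized replicate activation at least 10% and every replicate at or above 10%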;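 also: 0% = median of on-plate neutral control wells and 100% = ellipticine 6 µM median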
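Material: XiGFP fibroblasts, SV40-immortalized; Buffer or medium: DMEM containing 5-aza-dC; Compound dosing: single point; Times: 3 days compound exposure.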
TPT1 inh confirm – TPT1 (C. albicans) inhibition, confirmation; shares compounds with TPT1 inhibitor; recombinant caTPT1, fluorescence polarization, RNase T1 coupled; inhibition, % at 5 µM; hit rate 74% among 2,400; AID 2149;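 active = inhibition above the primary screen limit, the mean inhibition of all tested compounds plus 3 SD, cut at about 25% in these data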
RNase T1 counter – counter-screen for TPT1 inhibitors: inhibitors of Aspergillus oryzae RNase T1; shares compounds with TPT1 inhibitor; RNase T1 cleavage, fluorescence polarization, 1536-well; inhibition, % at 5 µM; hit rate 83% among 2,400; AID 2153;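 active = inhibition above the solvent-only control well mean plus 3 SD, limit set per screening run, cut at about 23% in these data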;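 also: plate controls were DMSO wells with enzyme for no effect and wells without RNase T1 for full effect; inhibitors block cleavage so intact labeled substrate keeps polarization high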
Target sequence (P00651 whole entry, looked up): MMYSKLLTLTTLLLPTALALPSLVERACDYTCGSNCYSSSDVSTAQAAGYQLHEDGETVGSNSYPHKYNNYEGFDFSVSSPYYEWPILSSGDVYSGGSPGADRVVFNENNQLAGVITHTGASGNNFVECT
* = called active by the depositor.

`COc1cc(/C=C2\SC(=N)N(c3ccc(F)cc3)C2=O)ccc1O` gave CSN deneddyl inh 8, Rpn11 inh 21, aDG glyco act 0, HNF4A DNA FP 14, TPT1 inhibitor 21 and Xi reactivation 0.
CN(C)C(=O)[C@H]1[C@H](CO)[C@H]2Cn3c(ccc(-c4ccncc4)c3=O)[C@H]2N1Cc1ccccc1 was read as Xi reactivation 0.
For CC(=O)Nc1ccc(S(=O)(=O)Nc2nc3ccccc3nc2Nc2ccc3ccccc3c2)cc1 the results were CSN deneddyl inh 45*, aDG glyco act 0, HNF4A DNA FP 27, TPT1 inhibitor 29*, Xi reactivation 0, TPT1 inh confirm 13 and RNase T1 counter 24*.
`CO[C@@H]1CN(C)C(=O)c2ccc(NC(=O)c3ccccc3)cc2OC[C@@H](C)N(C)C[C@H]1C` gave Xi reactivation 0.
`COc1ccccc1NC(=O)Nc1nc(CC(=O)Nc2cccc(F)c2)cs1` gave CSN deneddyl inh 0, Rpn11 inh 7, aDG glyco act 0, HNF4A DNA FP -2, TPT1 inhibitor 1 and Xi reactivation 0.
For COc1ccccc1NC(=O)/C(C#N)=C/c1cc([N+](=O)[O-])ccc1N1CCCC1 the results were CSN deneddyl inh -77, Rpn11 inh -140, aDG glyco act 0, HNF4A DNA FP -105, TPT1 inhibitor 38*, Xi reactivation 0, TPT1 inh confirm 74* and RNase T1 counter 85*.
For C[C@H]1CN([C@@H](C)CO)C(=O)c2cc(-c3cccnc3)cnc2O[C@H]1CN(C)C(=O)c1cccc(F)c1 the results were Xi reactivation 0.
Screening O=C(O)CCn1cc(/C=C2/NC(=S)N(c3ccccc3)C2=O)c(-c2ccccc2)n1 returned CSN deneddyl inh -15, Rpn11 inh -5, aDG glyco act 0, HNF4A DNA FP 3, TPT1 inhibitor 1 and Xi reactivation 0.
For C=Cc1ccc(N=Cc2c(O)ccc3ccccc23)cc1 the results were CSN deneddyl inh 39*, aDG glyco act 0, HNF4A DNA FP 80, TPT1 inhibitor 40*, Xi reactivation 0, TPT1 inh confirm 129* and RNase T1 counter 133*.
For C[C@H]1CCCCO[C@@H](CN(C)C(=O)c2ccccc2)[C@@H](C)CN([C@@H](C)CO)C(=O)c2cc(NC(=O)Nc3ccc(C(F)(F)F)cc3)ccc2O1 the results were Xi reactivation 0.
`Cc1ccc(C2=NOC(=O)/C2=C\c2ccc(C)o2)cc1` gave CSN deneddyl inh 11, Rpn11 inh 10, aDG glyco act 0, HNF4A DNA FP 1, TPT1 inhibitor 40*, Xi reactivation 0, TPT1 inh confirm 10 and RNase T1 counter 15.
Screening COc1cccc(S(=O)(=O)N2C[C@@H]3N[C@H](C2)C3c2ccc(/C=C/c3ccccc3)cc2)c1 (stereo partly specified) returned Xi reactivation 0.
`COc1ccc2c(CN3CCN(c4ccccc4OC)CC3)cc(=O)oc2c1` gave CSN deneddyl inh 74*, Rpn11 inh 4, aDG glyco act 0, HNF4A DNA FP 11 and Xi reactivation 0.
Cc1ccc(S(=O)(=O)Nc2ccc3c(c2)C(=O)N([C@@H](C)CO)C[C@H](C)[C@H](CN(C)Cc2ccncc2)OCCCC[C@H](C)O3)cc1 was read as Xi reactivation 0.
For C=CCN1C(=O)[C@@H]2Cc3c([nH]c4ccccc34)C(c3cc(OC)c(OC)c(OC)c3)N2C1=S (stereo partly specified) the results were CSN deneddyl inh 24, aDG glyco act 0, HNF4A DNA FP 33, TPT1 inhibitor 57*, Xi reactivation 91*, TPT1 inh confirm 47* and RNase T1 counter 57*.
`O=C(c1cnn(C(=O)COc2ccc(Cl)cc2)c1)c1ccccc1O` gave CSN deneddyl inh 3, Rpn11 inh 11, aDG glyco act 0, HNF4A DNA FP -5, TPT1 inhibitor 4 and Xi reactivation 0.
`NNC(=O)c1oc2nc(-c3cccs3)cc(-c3ccco3)c2c1N` gave CSN deneddyl inh -45, Rpn11 inh 17, aDG glyco act 0, HNF4A DNA FP 16, TPT1 inhibitor 50*, Xi reactivation 0, TPT1 inh confirm 47* and RNase T1 counter 57*.
Screening COc1cccc(S(=O)(=O)Nc2ccc(C(=O)NCc3ccco3)cc2)c1 returned CSN deneddyl inh 5, Rpn11 inh 0, aDG glyco act 0, HNF4A DNA FP -2, TPT1 inhibitor 28*, TPT1 inh confirm 6 and RNase T1 counter 9.
For CCN1/C(=C/c2ccc3cc(C)ccc3[n+]2CC)Sc2ccc3sccc3c21 the results were CSN deneddyl inh 162*, Rpn11 inh 147*, aDG glyco act 0, HNF4A DNA FP 249, TPT1 inhibitor 33*, TPT1 inh confirm 63* and RNase T1 counter 66*.
`CCOc1ccc(N/C=C/C(=O)c2ccc(OC)c(OC)c2)cc1` gave CSN deneddyl inh 2, Rpn11 inh 3, aDG glyco act 0, HNF4A DNA FP 1, TPT1 inhibitor 0 and Xi reactivation 0.
Screening N#CC1=CN(Cc2ccccc2)C=C(/C=N/Nc2ccccc2)C1 returned CSN deneddyl inh 15, Rpn11 inh 34, aDG glyco act 0, HNF4A DNA FP 11, TPT1 inhibitor 25*, Xi reactivation 0, TPT1 inh confirm 14 and RNase T1 counter 25*.
Screening CCN1C(=O)/C(=C/C2=Cc3ccccc3OC2C)SC1=S (stereo unspecified) returned CSN deneddyl inh 26, aDG glyco act 0, HNF4A DNA FP 91*, TPT1 inhibitor 43*, Xi reactivation 0, TPT1 inh confirm 93* and RNase T1 counter 98*.
`COc1ccc2c(Cl)c(C(=O)N/N=C/c3ccc4c(c3)OCO4)sc2c1` gave CSN deneddyl inh 7, Rpn11 inh 3, aDG glyco act 0, HNF4A DNA FP -9 and TPT1 inhibitor 2.
`Cc1ccc(-c2ccc(C3C(C#N)=C(N)Oc4n[nH]c(C)c43)o2)cc1` (stereo unspecified) gave CSN deneddyl inh 1, Rpn11 inh 10, aDG glyco act 1, HNF4A DNA FP 5, TPT1 inhibitor 35*, TPT1 inh confirm 13 and RNase T1 counter 21.
CCOc1cc(/C=C2\SC(=S)N(NS(=O)(=O)c3ccccc3)C2=O)ccc1O was read as CSN deneddyl inh 33, aDG glyco act 0, HNF4A DNA FP 15, TPT1 inhibitor 13 and Xi reactivation 0.
CC(NS(=O)(=O)c1ccc(F)cc1)C(c1cccs1)N1CCOCC1 (stereo unspecified) was read as CSN deneddyl inh 3, Rpn11 inh -4, aDG glyco act 0, HNF4A DNA FP -2, TPT1 inhibitor -1 and Xi reactivation 0.

From PubChem
